# HTR1E antagonist: blocks the human 5-HT1E serotonin receptor; CHO 5-HT1E Ga15 NFAT-bla reporter, FRET, antagonist; inhibition, % at 6 µM; hit rate 0.99% among 65,000; P28566;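 active means inhibition above a set limit, the mean inhibition across every tested compound plus 3 SD, cut at about 29% in these data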;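 further: signal is the 460 over 535 nm emission ratio of beta-lactamase substrate; 0% = agonist plus DMSO wells and 100% = wells without agonist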
# HEK293 NFkB inh: lowers PMA/ionomycin-induced NF-kB signal in HEK293 cells; inhibition, % at 3 µM; HEK-293 NF-kB luciferase reporter, luminescence; hit rate 0.21% among 62,000; AID 465;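 active means inhibition above the mean of all tested compounds plus 3 SD, cut at about 40% in these data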;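 further: 0% = stimulated DMSO wells and 100% = 10 µM reference inhibitor 5653914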
#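 Timing: 1 h pretreatment, 16 h stimulation, 37 °C; system: HEK-293 cells with stable firefly luciferase reporter driven by four HIV NF-kB elements; doses: 3 µM once, 0.30% DMSO; measured by: luciferase luminescence; control set: DMSO and 10 µM reference inhibitor; repeats: single test; reagent: PMA plus ionomycin mix as NF-kB-activating stimulus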
# 5HT1a antag: 5-HT1a (human) receptor antagonism. CHO 5-HT1a Ga15 NFAT-bla reporter, antagonist mode. hit rate 0.68% among 62,000. AID 612. inhibition, % at 10 µM. P08908;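 active means inhibition above the mean of all tested compounds plus 3 SD, cut at about 43% in these data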;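 further: receptor stimulated by 5-CT agonist at 100 nM near EC80; beta-lactamase reporter measured by ratiometric fluorescence of a cleavable substrate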
# Target sequence (P08908 whole entry, looked up): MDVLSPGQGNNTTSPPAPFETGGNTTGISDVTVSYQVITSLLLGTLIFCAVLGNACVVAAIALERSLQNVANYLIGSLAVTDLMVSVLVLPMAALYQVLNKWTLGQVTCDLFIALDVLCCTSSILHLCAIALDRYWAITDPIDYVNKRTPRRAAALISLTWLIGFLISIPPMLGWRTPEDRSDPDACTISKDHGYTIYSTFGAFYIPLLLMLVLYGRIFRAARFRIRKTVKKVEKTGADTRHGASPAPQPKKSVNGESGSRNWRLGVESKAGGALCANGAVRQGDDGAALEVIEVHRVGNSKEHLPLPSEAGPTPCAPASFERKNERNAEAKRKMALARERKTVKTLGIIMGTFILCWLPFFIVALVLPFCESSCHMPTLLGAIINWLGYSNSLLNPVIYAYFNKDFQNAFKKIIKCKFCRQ
# Jurkat tox 60K: cytotoxicity toward Jurkat cells. hit rate 1.2% among 56,000. Jurkat E6.1 viability, ATP luminescence, 48 h. inhibition, % at 4 µM. AID 463;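 active means inhibition above the mean inhibition of all tested compounds plus 3 SD, cut at about 28% in these data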
# 5HT1E ag: agonists of human 5-HT1E serotonin receptor; P28566; CHO 5-HT1E Ga15 NFAT-bla reporter, FRET; 0% DMSO wells, 100% control agonist wells; activation, % at 6 µM; hit rate 0.69% among 65,000; AID 574;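 active means activation above a set limit, the screen-wide mean activation plus 3 SD, cut at about 8.5% in these data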;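 further: 100% = positive control agonist at 1 µM giving full maximal response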
# 5HT1a ag: activates the human 5-HT1a serotonin receptor | AID 567 | P08908 | hit rate 0.56% among 65,000 | CHO 5-HT1a Ga15 NFAT-bla reporter, FRET ratio; 0% basal, 100% maximal reference agonist | activation, % at 10 µM;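 active means activation above the screen-wide mean activation plus 3 SD, cut at about 19% in these data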;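 further: 0% = DMSO wells and 100% = 5-CT at EC100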
# An asterisk follows results filed as active; x = no result shown. Most compounds without a hit are left out; they make up all but 3.3% or so of the library.
SMILES,HTR1E antagonist,HEK293 NFkB inh,5HT1a antag,Jurkat tox 60K,5HT1E ag,5HT1a ag
CC(=O)Nc1ccc(CN2CCN(c3cccc(C(F)(F)F)c3)CC2)cc1,3.5,5.4,9.5,-2.3,22.8*,9.1
O=C(O)COc1ccc(-c2nnn(CC(=O)O)n2)cc1,-3.4,12.8,-6.6,-6.5,0.6,-0.4
c1ccc2[nH]c(CSc3ncnc4c3oc3ccccc34)nc2c1,38.0*,22.3,20.6,8.1,0.4,0.3
CCn1c(SCC(=O)Nc2cc3oc4ccccc4c3cc2OC)nnc1-c1cccs1,5.3,5.4,4.0,9.4,-0.9,25.3*
CC(=O)C1=C(N2CCCCC2)CCC1=O,-7.1,2.8,0.4,-4.3,-0.5,-2.0
CC(C)(C)NC(=O)Cn1c(SCC(=O)NC2CCCCC2)nc2ccccc21,8.1,10.9,-10.8,11.4,-0.5,-2.6
CC(C)c1nc(-c2c(N)n(C)c(=O)n(C)c2=O)sc1C(=O)C(C)(C)C,-11.5,18.4,-13.7,-1.8,-0.2,-1.3
Cc1cccc(C(=O)NCCN2CCN(c3ccccc3)CC2)c1,3.2,-0.3,-277.5,-0.9,-0.1,52.0*
Clc1ccccc1C1=Nn2c(nnc2-c2ccncc2)SC1,20.5,17.2,33.5,-3.8,0.1,-3.5
O=C(NC1CCCCC1)C(c1ccc(F)cc1)N(Cc1ccco1)C(=O)Cn1nnc2ccccc21 (configuration not stated),5.3,7.8,38.0,-0.7,-1.1,0.2
COc1c2c(nc3occc13)C(CCC(C)(C)O)(OC)C(O)CC2 (configuration not stated),-12.8,9.7,-11.0,-6.3,26.1*,-1.7
CCn1c(SCC(=O)Nc2cccc(C)c2)nc2c(c1=O)SC(C)C2 (configuration not stated),1.0,13.7,12.1,4.3,0.8,-0.9
CCOC(=O)c1[nH]c(C)c(C(=O)Nc2cccc(Cl)c2C)c1C,15.2,-5.7,5.4,64.4*,0.3,-0.7
CCn1c(SCC(=O)Nc2nccs2)nnc1-c1cc2cccc(OC)c2o1,5.2,10.7,-5.4,-1.3,11.4*,0.9
CCn1cnc2sc(C(=O)N(Cc3ccc(N(C)C)cc3)Cc3ccco3)c(C)c2c1=O,39.7*,12.6,-6.4,14.6,-0.1,2.2
CC(=O)c1cn(CC(=O)Nc2ccccc2)c2ccccc12,6.2,17.8,5.3,37.2*,-0.4,0.4
CCn1c(SCC(=O)Nc2nccs2)nnc1-c1ccccc1,3.9,13.5,-5.4,-0.8,0.2,-0.6
Cc1ccc(NC(=O)Cc2nn(C)c(=O)c3ccccc23)cc1F,4.9,31.1,13.1,x,-0.8,0.8
COc1ccc(OC)c(C(=O)c2ccc(C(=O)N3CCCCC3)cc2)c1,8.5,10.9,0.5,7.2,0.2,24.6*
COc1cc(OC)cc(-c2cc3nc(C)c(CCC(=O)NC(C)CCc4ccco4)c(C)n3n2)c1 (configuration not stated),9.5,14.3,18.2,6.7,0.0,-1.9
O=C(O)Cn1c(SC2CCCCC2)nc2ccccc21,-15.9,12.5,-1.1,1.5,0.0,19.4*
O=c1c2[nH]c3ccc(F)cc3c2ncn1CCCn1ccnc1,-0.4,19.3,-4.9,32.8*,0.5,13.1
Cc1cc(NCCN2CCOCC2)n2nc(C)c(-c3ccc(Cl)cc3)c2n1,31.6*,14.4,-2.1,3.0,1.1,3.1
O=C(Nc1nnc(-c2cccs2)o1)c1cccc(F)c1,-17.8,-7.5,-1.1,74.6*,0.7,-0.5
Cc1cc(-n2c(=O)c(C#N)cc3c(=O)n4ccccc4nc32)no1,-39.4,2.9,-113.6,-0.4,18.9*,72.3*
SMILES,HTR1E antagonist,HEK293 NFkB inh,5HT1a antag,Jurkat tox 60K,5HT1E ag,5HT1a ag
CCOCCN1CCN(c2c(C)c(C)nc3cc(-c4cc(OC)cc(OC)c4)nn23)CC1,40.0*,34.9,6.8,x,3.5,-1.0
Cc1cc(C)n2nc(SC3CCCCN(C(=O)c4ccc(F)cc4)C3=O)nc2n1 (configuration not stated),-7.3,7.7,-6.7,-3.4,0.3,-1.1
CCOC(=O)C(C)(C)C(=O)C(C)(C)C(O)c1ccccn1 (configuration not stated),-6.4,-4.0,10.5,2.9,-1.4,-4.5
OCCCc1nc2n(n1)C(c1ccccc1Cl)C=C(c1cccs1)N2 (configuration not stated),49.6*,17.0,43.6*,10.1,-0.8,-4.0
Cc1ccc2[nH]c3c(c2c1)CCCC3C(N)=O (configuration not stated),-5.6,x,x,x,-0.6,-1.8
Cc1onc(-c2ccccc2)c1C(=O)Nc1sc2c(c1C(N)=O)CCC2,-4.2,14.0,-11.9,x,0.3,3.8
COc1c2ccoc2nc2c(OC)c(OCC(O)C(C)(C)O)ccc12 (configuration not stated),-2.5,5.4,-0.3,-4.3,0.0,-4.8
C=CCn1c(=O)c(C#N)cc2c(=O)n3ccccc3nc21,-27.9,7.6,-44.1,-0.9,16.1*,42.8*
N#C/C(=C(/O)COC(=O)c1ccc2c(c1)OCCO2)c1nc2ccccc2[nH]1,4.6,9.4,0.3,0.7,1.1,-3.1
Cc1cc(NCCN2CCOCC2)n2nc(C)c(-c3ccccc3)c2n1,23.7,10.1,10.4,6.5,0.3,-1.3
Cc1nn(-c2ccccc2)c(C)c1C(=O)Nc1nnc(-c2ccco2)o1,5.9,13.1,7.0,33.2*,-1.3,-0.6
CCOC(=O)N1CCN(C(=O)c2ccccc2CCc2ccccc2)CC1,-1.8,14.2,8.6,-7.5,-0.4,0.3
Cc1cc2oc(=O)cc(CN3CCCCC3C)c2c(C)c1Cl (configuration not stated),6.8,-0.5,18.0,5.8,-0.5,1.1
CCOC(=O)c1[nH]c2ccc(OC)cc2c1NC(=O)c1ccc2c(c1)OCO2,4.2,2.1,-5.3,x,0.7,1.2
CCOC(=O)N1CCN(CCC(=O)Nc2ccc(OC(F)(F)F)cc2)CC1,-8.5,16.0,0.1,6.5,0.7,-0.3
CCOC(=O)N1CCC(Nc2c(NCCCN(CC)c3cccc(C)c3)c(=O)c2=O)CC1,-7.8,4.0,-16.4,5.1,22.1*,-2.1
CCC(C)[C@@H](NC(=O)OC(C)(C)C)c1nnc(S(=O)(=O)Cc2cccc(C)c2)o1 (some centres not stated),-3.5,-2.2,50.8*,9.1,2.5,3.9
CCOc1ccc2[nH]cc(C(=O)N3CCN(CC)CC3)c(=O)c2c1,0.7,-6.5,7.7,-4.6,-0.8,-2.5
O=S(=O)(c1ccccc1)N(C1=NCCS1)S(=O)(=O)c1ccccc1,-4.9,4.1,-17.7,-4.5,-0.4,-2.3
CCOc1cccc(C(=O)Nc2cccc(-c3nnc(-c4ccc(C)cc4)o3)c2)c1,7.3,-0.7,2.8,-5.4,-0.6,-2.2
COc1ccccc1N1CCN(c2ccc(-c3ccccc3)nn2)CC1,51.2*,8.0,37.9,x,-0.2,-1.2
CCOC(=O)c1cc2sccc2n1CC(=O)N1CCc2ccccc21,43.9*,14.3,24.8,x,0.8,-0.6
COc1ccc(CC(=O)Nc2nc(C)cs2)cc1OC,17.5,2.4,9.2,37.0*,-0.9,-2.2
CCCCNC(=O)NS(=O)(=O)c1ccc(NS(=O)(=O)c2ccccc2)cc1,-5.8,13.8,-14.2,x,0.4,2.0

# Bioassay records from PubChem.
